# The source made the active and inactive calls. The calls are words filed in the database; no cut-off is given here.
# Experiments:
# Tyrosinase = target: T1, Tyrosinase (Homo sapiens, UniProt P14679); test: Inhibition of tyrosinase (unknown origin) using L-tyrosine as substrate assessed as oxidation of L-tyrosine after 15 mins
# T1 sequence (P14679 whole entry): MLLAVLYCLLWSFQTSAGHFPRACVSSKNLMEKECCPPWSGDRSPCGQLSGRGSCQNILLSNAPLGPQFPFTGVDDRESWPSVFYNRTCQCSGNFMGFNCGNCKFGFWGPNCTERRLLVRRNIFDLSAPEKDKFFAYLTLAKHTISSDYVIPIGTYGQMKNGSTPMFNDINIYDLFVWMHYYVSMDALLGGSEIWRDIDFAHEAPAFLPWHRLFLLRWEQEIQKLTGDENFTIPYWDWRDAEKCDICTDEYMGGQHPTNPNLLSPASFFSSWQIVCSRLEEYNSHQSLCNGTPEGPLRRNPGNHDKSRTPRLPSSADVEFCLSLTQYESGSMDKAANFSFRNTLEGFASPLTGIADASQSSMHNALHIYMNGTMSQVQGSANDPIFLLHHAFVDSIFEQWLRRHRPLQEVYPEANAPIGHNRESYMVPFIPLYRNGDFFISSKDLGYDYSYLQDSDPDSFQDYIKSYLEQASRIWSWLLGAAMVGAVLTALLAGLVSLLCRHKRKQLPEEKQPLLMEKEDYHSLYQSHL
# Method in brief: (§1)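 Tyrosinase at 333 U/mL (stock) in 45 mM sodium phosphate, pH 6.6, with 2 mM L-tyrosine (stock). Incubated 37 °C for 15 min; oxidation read at 492 nm. Screened at 20 μM; dose-response for IC50. Glyasperin C positive control.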
# [1] = target: T2, Tyrosinase (Homo sapiens) (UniProt P14679); test: Inhibition of tyrosinase (unknown origin) using L-tyrosine as substrate assessed as oxidation of L-tyrosine at 20 uM after 15 mins; method in brief: as §1
# T2 sequence (whole entry): T1 sequence (P14679 whole entry)
# SW480 [2] = test: Inhibition of NFkappaB transcription in human SW480 cells at 10 uM by luciferase reporter gene assay; type: cell-based
# Method in brief: (§2)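 SW480 cells (RPMI1640) stably transfected with an NF-κB luciferase reporter. […] MG132 positive control.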
# [3] = (§3) Inhibition of NFkappaB transcription in human SW480 cells at by luciferase reporter gene assay; type: cell-based; method in brief: as §2
# SW480 [4] = test: as §3; type: cell-based; method in brief: as §2
# [5] = target: T3, Tyrosine-protein phosphatase non-receptor type 1 (Homo sapiens) (UniProt P18031); test: Inhibition of recombinant human PTP1B assessed as hydrolysis of p-nitrophenyl phosphate at 25 uM after 30 mins relative to control
# T3 sequence (whole entry): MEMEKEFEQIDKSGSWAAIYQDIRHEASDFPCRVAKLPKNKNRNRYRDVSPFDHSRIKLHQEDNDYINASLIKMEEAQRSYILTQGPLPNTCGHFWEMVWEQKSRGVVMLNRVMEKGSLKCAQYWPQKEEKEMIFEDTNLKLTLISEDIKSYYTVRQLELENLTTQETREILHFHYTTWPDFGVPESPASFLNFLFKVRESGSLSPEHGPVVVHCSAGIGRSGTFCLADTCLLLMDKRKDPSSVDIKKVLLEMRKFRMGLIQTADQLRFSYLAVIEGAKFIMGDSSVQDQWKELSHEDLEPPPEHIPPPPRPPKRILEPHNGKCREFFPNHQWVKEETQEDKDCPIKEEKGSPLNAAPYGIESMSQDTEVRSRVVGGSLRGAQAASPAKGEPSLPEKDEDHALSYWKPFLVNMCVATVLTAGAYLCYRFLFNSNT
# RAW264.7 [6] = test: Antiinflammatory activity in mouse RAW264.7 cells assessed as inhibition of LPS-induced nitric oxide production at 10 uM after 24 hrs by Griess assay; type: functional; settings: for inhibition at 10 µM: RAW264.7, 24 h
# Method in brief: (§4)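 RAW264.7 cells plated at 1.2 × 10^5/well in RPMI1640 and co-treated with compound and 1 μg/mL LPS for 24 h. Nitrite in medium read with Griess reagent (sulfanilamide/naphthylethylenediamine, phosphoric acid) after 15 min at 37 °C, absorbance 540 nm. […] Curcumin positive control.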
# Influenza A virus = test: Antiviral activity against Influenza A virus A/WSN/33(H1N1) infected in MDCK cells at 100 uM preincubated with virus for 15 mins followed by cells addition measured at 36 hrs post infection; type: functional, A/WSN/1933(H1N1)
# Method in brief: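 MDCK canine kidney cells grown in DMEM and infected with influenza A/WSN/33 (H1N1). Compounds screened at 100 μM. Oseltamivir phosphate served as the positive control.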
# RAW264.7 [7] = test: Antiinflammatory activity in mouse RAW264.7 cells assessed as inhibition of LPS-induced nitric oxide production at 20 uM after 24 hrs by Griess assay; type: functional; settings: RAW264.7, 24 h; method in brief: as §4
# RAW264.7 [8] = test: Antiinflammatory activity in mouse RAW264.7 cells assessed as inhibition of LPS-induced nitric oxide production after 24 hrs by Griess assay; type: functional, cell-based; settings: RAW264.7, 24 h; method in brief: as §4
# [9] = target: T4, Nuclear factor erythroid 2-related factor 2 (Homo sapiens) (UniProt Q16236); test: Activation of NRF2 transcription in human HepG2C8 cells at 10 uM after 6 hrs by luciferase reporter gene assay relative to control; type: cell-based
# T4 sequence (whole entry): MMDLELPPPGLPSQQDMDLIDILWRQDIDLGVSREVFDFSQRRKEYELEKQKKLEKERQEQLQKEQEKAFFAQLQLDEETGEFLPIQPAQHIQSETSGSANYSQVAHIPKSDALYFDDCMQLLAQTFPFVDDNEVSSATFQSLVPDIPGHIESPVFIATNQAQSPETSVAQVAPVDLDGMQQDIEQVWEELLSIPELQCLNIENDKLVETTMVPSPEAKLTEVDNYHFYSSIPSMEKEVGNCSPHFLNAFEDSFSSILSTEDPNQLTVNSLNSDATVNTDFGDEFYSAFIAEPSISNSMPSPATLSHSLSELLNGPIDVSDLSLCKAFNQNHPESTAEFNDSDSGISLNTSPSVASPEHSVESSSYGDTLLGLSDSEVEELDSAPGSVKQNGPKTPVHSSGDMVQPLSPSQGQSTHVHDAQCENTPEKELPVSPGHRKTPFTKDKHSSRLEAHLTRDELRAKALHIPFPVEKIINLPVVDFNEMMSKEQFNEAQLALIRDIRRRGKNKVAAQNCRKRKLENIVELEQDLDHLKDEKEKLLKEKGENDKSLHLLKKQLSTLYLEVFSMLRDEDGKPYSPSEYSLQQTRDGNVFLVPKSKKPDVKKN
# Method in brief: (§5)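 Luciferase reporter in HepG2C8 cells, which are HepG2 stably transfected with an Nrf2 luciferase reporter and grown in MEM. Screened at 10 μM, with dose-response over 2.5−40 μM. Activity expressed as fold of control. tBHQ positive control.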
# [10] = target: T4, Nuclear factor erythroid 2-related factor 2 (Homo sapiens); test: Activation of NRF2 transcription in human HepG2C8 cells after 6 hrs by luciferase reporter gene assay; type: cell-based; method in brief: as §5
# HepG2 = test: Toxicity in human HepG2 cells at 20 to 40 uM; type: cell-based; settings: hepg2, 40 µM
# [11] = target: T4, Nuclear factor erythroid 2-related factor 2 (Homo sapiens); test: Activation of NRF2 transcription in human HepG2C8 cells at 100 uM after 6 hrs by luciferase reporter gene assay relative to control; type: cell-based
# [12] = target: T4, Nuclear factor erythroid 2-related factor 2 (Homo sapiens); test: Inhibition of NRF2 transcription in human HepG2C8 cells at 10 uM after 6 hrs by luciferase reporter gene assay relative to control; type: cell-based; method in brief: as §5
smiles,measurement,setting,value
O=c1c(O)c(-c2ccc(O)cc2)oc2cc(O)cc(O)c12 [KAEMPFEROL],IC50,Tyrosinase,1000 nM
same,inhibition,[1],> 95%
COc1ccc2c(c1)OC1C2COC2=CC(=O)CCC21O (stereo unspecified),inhibition,SW480 [2],> 30%
same,IC50,[3],16.9 µM
same,inhibition,SW480 [4],Dose-dependent effect
same,inhibition,[5],inactive
COc1cc2oc(-c3ccc(O)cc3O)cc2c(OC)c1CC=C(C)C,inhibition,RAW264.7 [6],inactive
same,inhibition,[5],> 90%
same,Activity,Influenza A virus,>30%
COc1cc2c(c(OC)c1CC=C(C)C)C1c3ccc(O)cc3OC1(O)CO2 (stereo unspecified),inhibition,SW480 [2],> 30%
same,IC50,[3],24.6 µM
same,inhibition,SW480 [4],Dose-dependent effect
COc1cc(O)cc2c1[C@@H]1Oc3c(ccc4c3C=CC(C)(C)O4)[C@@H]1CO2,inhibition,SW480 [2],> 30%
same,IC50,[3],25.8 µM
same,inhibition,SW480 [4],Dose-dependent effect
CC1(C)C=Cc2c(ccc3c2OC[C@@H](c2ccc(O)cc2O)C3)O1 [GLABRIDIN],inhibition,SW480 [2],> 30%
same,IC50,[3],21.4 µM
same,inhibition,SW480 [4],Dose-dependent effect
COc1cc(/C=C/C(=O)CC(=O)/C=C/c2ccc(O)c(OC)c2)ccc1O [CURCUMIN],inhibition at 20 µM,RAW264.7 [7],53%
same,inhibition at 10 µM,RAW264.7 [6],12%
same,IC50,RAW264.7 [8],19.1 µM
CC(C)=CCc1c(O)cc2occ(-c3ccc(O)cc3O)c(=O)c2c1O [UNCINANONE A],fold change (FC),[9],6.68
same,Activity,[10],Dose-dependent effect
same,Activity,HepG2,Toxic
same,Activity,Influenza A virus,>30%
CC(C)(C)c1cc(O)ccc1O,fold change (FC),[9],1.51
same,fold change (FC),[11],4.34
COc1c(-c2ccc(O)c(CC=C(C)C)c2)oc2cc(O)cc(O)c2c1=O,inhibition at 10 µM,RAW264.7 [6],> 50%
same,IC50,RAW264.7 [8],12.1 µM
same,inhibition,[5],85%
COc1c2c(cc3c1CCC(C)(C)O3)OC[C@@H](c1ccc(O)c(CCC(C)(C)O)c1O)C2,inhibition,[12],76%

# Source: ChEMBL document CHEMBL3808312, “Bioactive Constituents of Glycyrrhiza uralensis (Licorice): Discovery of the Effective Components of a Traditional Herbal Medicine” (J Nat Prod, 2016)
